For one data set, the system named is MDA-MB-435 cells. In words: Cell binding and uptake study. The class given is cell-based, human. The following applies: 5 × 10^5 MDA-MB-435 cells, 37 °C, 30, 60, 120 min. An outline of the steps: (§1)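 Cells were suspended in integrin binding buffer (25 mM Tris pH 7.4, 150 mM NaCl, 2 mM CaCl₂, 1 mM MgCl₂, 1 mM MnCl₂, 0.1% BSA). They were incubated with the ⁶⁴Cu-labeled test peptide at 1.5 μCi/tube, with or without c(RGDyK). Cells were then washed three times with chilled PBS, pelleted and gamma-counted. Uptake is % of added radioactivity, in triplicate. U87MG were maintained in DMEM and MDA-MB-435 in L-15, each with 10% heat-inactivated FBS.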

A short description of data set [1]: In vivo metabolite analysis. More on the design: species or system mouse. To be noted: radio-HPLC and gamma counting. The procedure, abridged: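 Female athymic nude mice bearing subcutaneous shoulder U87MG xenografts (~10⁷ cells; tumors 8–10 mm) were anesthetized and given 200–400 μCi of ⁶⁴Cu-labeled test peptide by tail vein, then euthanized. Blood and tumor were suspended in ~500 μL PBS plus 500–1000 μL DMF and homogenized by mortar and pestle. Homogenates were passed through a 0.2 μm filter. Filtrates were run on reversed-phase HPLC, with 30 s fractions gamma-counted (cpm).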

The next data set has as its system U87MG cells. The data set is described as follows: Cell binding and uptake study. The class given is cell-based, human. The following applies: 5 × 10^5 U87MG cells, 1 μg c(RGDyK), 37 °C, 30, 60, 120 min. An outline of the steps:
as §1

The nature of data set [2]: MicroPET imaging of MDA-MB-435 xenografts. To be noted: female, athymic nude (nu/nu), mouse, tumor (MDA-MB-435 xenograft), iv, total radioactivity. In kind it is in vivo. An outline of the steps: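 MDA-MB-435 cells were grown in Leibovitz L-15 with 10% FBS, and 5 × 10⁶ cells in PBS were implanted subcutaneously in the shoulder of 4-6-week female nude mice. At 8-10 mm tumor diameter, mice (n ≥ 3) received ~100 μCi (~0.5 nmol) labelled probe by tail vein. Imaging used microPET with 3 or 5 min static scans. ROI counts/g/min were converted to %ID/g assuming 1 g/mL, without attenuation correction. Blocking groups were co-injected with 330 μg unlabelled c(RGDyK).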

Data set [3] in a line: In vivo biodistribution, gamma counting of dissected tissue. The following applies: nude (nu/nu), mouse, iv, 100 uCi, total radioactivity. An outline of the steps:
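U87MG xenograft-bearing anesthetized nude mice received ~100 μCi (~0.5 nmol) of 64Cu/Cy5.5 dual-labelled test peptide by tail vein. They were euthanized at 1, 4 and 24 hr. Dissected tissues were weighed and gamma counted, calibrated against a pre-measured tracer aliquot, and normalized to whole body weight and residual tail activity. Values are %ID/g, mean and standard deviation of three mice.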

A short description of data set [4]: Stability in mouse serum, radio-HPLC. The class given is in vitro ADME. The following applies: 50% mouse serum, 37 °C.
For data set [5], the target named is integrin αvβ3 (Homo sapiens) (UniProt P06756). The following applies: cited from earlier work.
integrin αvβ3 (Homo sapiens), sequence (P06756 31-1048, chain 1 of 2): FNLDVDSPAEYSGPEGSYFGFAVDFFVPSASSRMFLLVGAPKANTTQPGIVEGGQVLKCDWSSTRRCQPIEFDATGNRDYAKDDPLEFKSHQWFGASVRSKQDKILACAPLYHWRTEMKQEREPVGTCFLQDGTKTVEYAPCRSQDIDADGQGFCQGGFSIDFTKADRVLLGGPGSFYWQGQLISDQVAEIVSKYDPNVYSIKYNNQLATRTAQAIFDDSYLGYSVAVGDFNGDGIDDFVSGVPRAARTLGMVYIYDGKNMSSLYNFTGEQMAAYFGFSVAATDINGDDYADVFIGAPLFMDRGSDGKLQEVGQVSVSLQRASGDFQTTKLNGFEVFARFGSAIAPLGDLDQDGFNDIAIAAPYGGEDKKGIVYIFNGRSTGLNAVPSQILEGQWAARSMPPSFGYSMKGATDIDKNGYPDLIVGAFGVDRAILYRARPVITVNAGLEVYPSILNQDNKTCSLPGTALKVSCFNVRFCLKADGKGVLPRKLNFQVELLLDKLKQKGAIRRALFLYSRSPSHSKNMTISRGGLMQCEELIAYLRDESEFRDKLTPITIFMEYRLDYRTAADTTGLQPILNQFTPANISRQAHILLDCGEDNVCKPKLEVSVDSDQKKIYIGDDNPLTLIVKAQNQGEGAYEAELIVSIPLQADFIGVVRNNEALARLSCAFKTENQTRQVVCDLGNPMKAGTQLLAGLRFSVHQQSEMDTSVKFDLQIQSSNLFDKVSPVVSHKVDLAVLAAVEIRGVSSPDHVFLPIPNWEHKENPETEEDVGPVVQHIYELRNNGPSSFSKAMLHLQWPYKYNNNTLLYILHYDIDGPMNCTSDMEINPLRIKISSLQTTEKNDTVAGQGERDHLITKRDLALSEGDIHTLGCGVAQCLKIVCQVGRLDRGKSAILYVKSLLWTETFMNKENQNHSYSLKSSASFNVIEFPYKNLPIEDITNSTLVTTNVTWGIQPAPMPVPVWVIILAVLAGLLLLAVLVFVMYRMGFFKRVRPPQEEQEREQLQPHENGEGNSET
integrin αvβ3 (Homo sapiens), sequence (P05106 27-788, chain 2 of 2, further chain): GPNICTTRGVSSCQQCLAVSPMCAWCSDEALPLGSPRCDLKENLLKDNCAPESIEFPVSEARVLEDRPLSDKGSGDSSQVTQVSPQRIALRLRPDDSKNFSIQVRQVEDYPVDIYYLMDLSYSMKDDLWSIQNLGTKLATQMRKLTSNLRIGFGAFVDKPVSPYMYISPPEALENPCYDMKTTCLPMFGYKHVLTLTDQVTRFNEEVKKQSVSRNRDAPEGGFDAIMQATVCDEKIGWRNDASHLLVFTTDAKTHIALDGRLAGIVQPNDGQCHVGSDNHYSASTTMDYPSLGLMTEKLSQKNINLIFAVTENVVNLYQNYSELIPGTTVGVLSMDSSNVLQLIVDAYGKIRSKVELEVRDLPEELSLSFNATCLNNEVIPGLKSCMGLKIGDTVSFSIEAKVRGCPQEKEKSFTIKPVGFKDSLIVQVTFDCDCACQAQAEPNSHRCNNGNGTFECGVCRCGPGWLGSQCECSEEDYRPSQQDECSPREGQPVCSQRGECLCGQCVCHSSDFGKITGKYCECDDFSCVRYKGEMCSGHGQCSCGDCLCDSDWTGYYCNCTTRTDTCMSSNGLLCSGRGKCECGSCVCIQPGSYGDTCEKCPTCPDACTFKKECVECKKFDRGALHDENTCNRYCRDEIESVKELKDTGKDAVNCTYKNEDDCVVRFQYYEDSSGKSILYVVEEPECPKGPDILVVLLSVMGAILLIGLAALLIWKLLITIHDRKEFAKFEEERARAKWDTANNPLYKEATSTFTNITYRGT
For data set [6] the following is noted: 1 hr after injection into mice; cited from earlier work.
The conditions of data set [7]: incubation in serum for 24 h; cited from earlier work.
Another data set concerns U87MG tumor xenografts. To be noted: cited from earlier work.
A further data set addresses αvβ3 integrin (Homo sapiens, UniProt P05106+P06756). The following applies: read-out: KD for αvβ3 integrin; cited from earlier work.

As usually defined, the tissue uptake is the percentage of the injected dose found per gram of tissue. As usually defined, the Kd is the concentration at which binding is half-saturated.

Where two headings read alike, the source gives them in different places. Bridge positions count the residues as written; N and C are the ends. Ends that are not written are not given here. Peptide text beside a SMILES is read from it. * marks the point of attachment. DOTA = O=C(O)CN1CCN(CC(=O)O)CCN(CC(=O)*)CCN(CC(=O)O)CC1

αvβ3 integrin, sequence (P06756 31-889 limits assumed): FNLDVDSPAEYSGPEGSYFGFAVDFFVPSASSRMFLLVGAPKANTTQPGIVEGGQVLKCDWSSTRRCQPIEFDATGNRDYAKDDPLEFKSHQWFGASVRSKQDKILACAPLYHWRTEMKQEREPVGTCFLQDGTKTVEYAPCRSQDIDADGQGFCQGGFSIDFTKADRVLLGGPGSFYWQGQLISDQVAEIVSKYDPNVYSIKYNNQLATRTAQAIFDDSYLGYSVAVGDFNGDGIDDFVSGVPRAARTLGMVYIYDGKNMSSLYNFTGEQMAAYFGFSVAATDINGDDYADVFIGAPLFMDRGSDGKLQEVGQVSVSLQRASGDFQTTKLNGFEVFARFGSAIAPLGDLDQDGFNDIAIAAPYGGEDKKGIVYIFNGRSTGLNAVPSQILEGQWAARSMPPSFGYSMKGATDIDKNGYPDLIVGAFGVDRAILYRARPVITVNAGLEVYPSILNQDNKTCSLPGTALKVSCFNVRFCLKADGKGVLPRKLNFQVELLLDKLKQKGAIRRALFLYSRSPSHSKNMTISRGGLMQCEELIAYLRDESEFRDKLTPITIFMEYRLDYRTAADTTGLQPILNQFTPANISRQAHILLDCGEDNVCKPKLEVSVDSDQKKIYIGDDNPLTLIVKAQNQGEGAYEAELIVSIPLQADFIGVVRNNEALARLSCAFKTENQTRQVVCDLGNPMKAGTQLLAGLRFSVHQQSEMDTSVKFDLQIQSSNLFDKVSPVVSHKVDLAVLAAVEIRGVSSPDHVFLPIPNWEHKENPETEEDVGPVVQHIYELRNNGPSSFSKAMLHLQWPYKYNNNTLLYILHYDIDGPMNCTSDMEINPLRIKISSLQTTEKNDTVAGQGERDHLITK
αvβ3 integrin, sequence (P06756 891-1048 partner limits assumed): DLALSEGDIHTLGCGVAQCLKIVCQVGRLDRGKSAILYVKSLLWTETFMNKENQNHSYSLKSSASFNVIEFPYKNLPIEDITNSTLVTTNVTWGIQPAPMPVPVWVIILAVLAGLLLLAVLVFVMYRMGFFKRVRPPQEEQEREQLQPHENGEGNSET
αvβ3 integrin, sequence (P05106 27-788): as the sequence (P05106 27-788, chain 2 of 2, further chain) above
echistatin, sequence (P17347 131-179): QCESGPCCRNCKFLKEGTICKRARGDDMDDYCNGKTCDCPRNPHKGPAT

Consider `CCN1C(=CC=CC=CC2=[N+](CCCCCC(=O)NCCCC[C@H](NC(=O)CN3CCN(CC(=O)O)CCN(CC(=O)O)CCN(CC(=O)O)CC3)C(=O)NCC(=O)NCC(=O)N[C@@H](Cc3ccc(O)cc3)C(=O)NCC(=O)N[C@H]3CSSC[C@@H]4NC(=O)CNC(=O)[C@H](C)NC(=O)[C@H](CC(C)C)NC(=O)[C@@H]5CSSC[C@@H](C(=O)NCC(N)=O)NC(=O)[C@H](Cc6ccccc6)NC(=O)CNC(=O)[C@H](CC(N)=O)NC(=O)[C@@H]6CCCN6C(=O)CNC(=O)[C@H](CSSC[C@H](NC(=O)[C@H](CO)NC(=O)[C@H]([C@@H](C)O)NC(=O)[C@@H]6CCCN6C(=O)[C@H](C)NC(=O)[C@H](Cc6c[nH]c7ccccc67)NC(=O)[C@H](CC(=O)O)NC(=O)CNC(=O)[C@H](CCCNC(=N)N)NC(=O)CNC(=O)[C@H](CCC(N)=O)NC(=O)[C@@H]6CCCN6C3=O)C(=O)N[C@@H](CO)C(=O)N[C@@H](CCC(N)=O)C(=O)N[C@@H](CC(=O)O)C(=O)N[C@@H](CO)C(=O)N[C@@H](CC(=O)O)C(=O)N5)NC(=O)[C@H](C(C)C)NC4=O)c3ccc4c(S(=O)(=O)[O-])cc(S(=O)(=O)O)cc4c3C2(C)C)C(C)(C)c2c1ccc1c(S(=O)(=O)O)cc(S(=O)(=O)O)cc21` (single isomer, unassigned) [^64Cu-DOTA/Cy5.5-2.5D, ^64Cu-DOTA-Lys(Cy5.5)-Gly-Gly-Tyr-2.5D, metal not drawn], for which the “Cell binding and uptake with excess c(RGDyK)” value with MDA-MB-435 cells (1 μg c(RGDyK)) and in the data set with U87MG cells was “blocked” in each case. In the data set on MDA-MB-435 cells (1.5 μCi/tube, IBB, gamma counter, triplicate), the “Cell binding and uptake, versus U87MG cells” value is given as “lower levels of probe uptake”. The “In vivo metabolic stability in tumor” value in [1] (U87MG tumor 1 hr post injection) was “significant breakdown of probe”. Besides, the “In vivo metabolic stability in kidney” value in data set [1] (kidney 1 hr post injection) is recorded as “intact probe was not able to be recovered”. In addition, the “In vivo metabolic stability in liver” value in data set [1] (liver 1 hr post injection) was “intact probe was not able to be recovered”. Moreover, the tissue uptake at 1 h in [2] (100 uCi) came to 1.33 ± 0.02 %ID/g; in data set [2], 0.82 ± 0.05 %ID/g. The tissue uptake at 24 h came to 1.01 ± 0.1 %ID/g in [2] (100 uCi) and 0.6 ± 0.09 %ID/g in data set [2]. The tissue uptake in [3] (kidney, Kidney uptake, for 1-4 hr post injection, approximate) was approximately 80 %ID/g; in [3] (liver, Liver uptake, at 1-24 hr post injection), 4 to 7 %ID/g; in data set [3] (liver, Liver uptake, at 1 and 4 hr post injection), 4 to 7 %ID/g. For the same compound, the figures for the “Stability in mouse serum” value in data set [4] (1 hr) and in data set [4] (24 hr) were “minimal probe degradation” and “intact probe was unrecoverable”, respectively.
Regarding echistatin (from UniProt P17347), the equilibrium dissociation constant (Kd) in data set [5] is 400 pM.
`CC(C)C[C@@H]1NC(=O)[C@@H]2CSSC[C@@H](C(=O)NCC(N)=O)NC(=O)[C@H](Cc3ccccc3)NC(=O)CNC(=O)[C@H](CC(N)=O)NC(=O)[C@@H]3CCCN3C(=O)CNC(=O)[C@@H]3CSSC[C@H](NC(=O)[C@H](CO)NC(=O)[C@H]([C@@H](C)O)NC(=O)[C@@H]4CCCN4C(=O)[C@H](C)NC(=O)[C@H](Cc4c[nH]c5ccccc45)NC(=O)[C@H](CC(=O)O)NC(=O)CNC(=O)[C@H](CCCNC(=N)N)NC(=O)CNC(=O)[C@H](CCC(N)=O)NC(=O)[C@@H]4CCCN4C(=O)[C@@H](NC(=O)CNC(=O)CN4CCN(CC(=O)O)CCN(CC(=O)O)CCN(CC(=O)O)CC4)CSSC[C@H](NC(=O)CNC(=O)[C@H](C)NC1=O)C(=O)N[C@@H](C(C)C)C(=O)N3)C(=O)N[C@@H](CO)C(=O)N[C@@H](CCC(N)=O)C(=O)N[C@@H](CC(=O)O)C(=O)N[C@@H](CO)C(=O)N[C@@H](CC(=O)O)C(=O)N2` [^64Cu-DOTA-2.5D, metal not drawn] ({DOTA}-GCPQGRGDWAPTSCSQDSDCLAGCVCGPNGFCG-NH2; disulfide 2-24, 14-26, 20-32): the “In vivo metabolic stability in blood, tumor and kidneys” value in [6] is “recovered intact”. Further, in data set [7], the Stability in serum entry is “only minimal fragmentation”. Moreover, the Liver uptake in the data set on U87MG tumor xenografts (1 to 4 hr post injection, previously observed) is 1-2 %ID/g. In addition, the values for the Kidney uptake with U87MG tumor xenografts (1 hr post injection), in the data set on U87MG tumor xenografts (4 hr post injection) and in the data set on U87MG tumor xenografts (24 hr post injection) were 8.08 ± 0.67 %ID/g, 2.69 ± 0.48 %ID/g and 1.25 ± 0.11 %ID/g, respectively.
For “ECESGPCCRNCKFLKEGTICKRARGDDMDDYCNGKTCDCPRNPHKGPAT (disulfide 2-11, 7-32, 8-37, 20-39 (inferred)) [Echistatin]”, the dissociation constant (Kd) on αvβ3 integrin was approximately 400 pM.
